Measurements reported in ChEMBL document CHEMBL1124897, “(1-Pyrenylmethyl)amino alcohols, a new class of antitumor DNA intercalators. Discovery and initial amine side chain structure-activity studies” (1990).

Experiments:
Type in all cases: functional, Mus musculus
P388 [1] = test: In vivo antitumor activity against murine lymphocytic leukemia P388 measured as percent increase in life span
Procedure, shortened: (§1)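 Male CD2-F1 mice (20 ± 3 g) implanted ip with 1 × 10^6 viable P388 cells on day 0. Drug given ip as aqueous suspension or solution in 0.9% NaCl or 5% dextrose on days 1, 5 and 9, dosed per body weight in mg/kg. Several dose levels bracketing the LD20 were tested, six mice per dose. Deaths before the control median day of death were counted as drug toxicity.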

P388 [2] = test: In vivo antitumor activity against murine lymphocytic leukemia P388 measured as optimal dose
Procedure, shortened: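 Male CD2-F1 mice (20 ± 3 g) implanted ip with 1 × 10^6 viable P388 cells on day 0. Compound given ip as aqueous suspension or solution in 0.9% NaCl or 5% dextrose on days 1, 5 and 9, dosed per mg/kg body weight. Several doses bracketing LD20 were tested, six mice per dose. %ILS was calculated from median day of death of treated versus control mice. Values are optimal from at least two experiments.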

P388 [3] = test: In vivo antitumor activity against murine lymphocytic leukemia P388 measured as lethal dose […]; set-up: unit: mg/kg; procedure, shortened: as §1

**Q.** What does the source list for `CC(C)C(CO)NCc1ccc2ccc3cccc4ccc1c2c34.Cl` (stereo not drawn)?
**A.** ILS (P388 [1]): 27%; Optimal dose (P388 [2]): 200 mg/kg; LD20 (P388 [3]): 450
